# A selection: hits, their analogues and other compounds. The true share with any hit is near 1.8%.
# SIAE inh: blocks human sialic acid acetylesterase; Q9HAT2; SIAE FP-Rh probe binding, fluorescence polarization; inhibition, % at 9.66 µM; 370,000 tested, 0.69% active; AID 1053197;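 active = inhibition above a cutoff: mean of compounds within the control limits plus 3 SD of those, cut at about 17% in these data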;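 also: 0% = plate median of compound wells and 100% = probe without SIAE protein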
# ABHD4 inh: ABHD4 (mouse) inhibition, primary FP screen; Q8VD66; purified mABHD4, FP-Rh probe fluorescence polarization; inhibition, % at 8.92 µM; 370,000 tested, 0.54% active;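 active = inhibition exceeding the mean over every tested compound plus 3 SD, cut at about 30% in these data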;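 also: 0% = plate median of compound wells and 100% = S159A mutant with DMSO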
#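 Test system: mouse ABHD4 enzyme, wild type. Reagent: FP-Rh fluorescent activity-based probe, added after compound pre-incubation. Timing: pre-incubation 45 min, probe exposure 60 min, at 25 °C. Technique: FP readout, ex 525 nm / em 598 nm. Benchmarks: high control S159A mutant with DMSO, low control median of compound wells.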
# ARNT TACC3 PPI: disrupts binding between human ARNT and TACC3. AlphaScreen His-ARNT PAS-B/GST-TACC3 binding, luminescence; TACC3 fragment carries E629A point mutation. Q9Y6A5. 390,000 tested, 0.66% active. inhibition, % at 9.99 µM;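 active = mean inhibition of replicates at least 50% and at least half of replicates each reaching 50%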;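 also: 0% = complete ARNT plus TACC3 wells and 100% = ARNT alone without TACC3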
# HTRA1 inhibitor: inhibitors of human serine peptidase HTRA1; Q92743; recombinant HTRA1, FP-rhodamine activity-based probe, fluorescence polarization; inhibition, % at 5.96 µM; 340,000 tested, 0.5% active; AID 504803; in the data active = inhibition above about 36%;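 also: 0% = enzyme with DMSO and 100% = wells lacking enzyme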
# Target sequence (Q92743 whole entry, looked up): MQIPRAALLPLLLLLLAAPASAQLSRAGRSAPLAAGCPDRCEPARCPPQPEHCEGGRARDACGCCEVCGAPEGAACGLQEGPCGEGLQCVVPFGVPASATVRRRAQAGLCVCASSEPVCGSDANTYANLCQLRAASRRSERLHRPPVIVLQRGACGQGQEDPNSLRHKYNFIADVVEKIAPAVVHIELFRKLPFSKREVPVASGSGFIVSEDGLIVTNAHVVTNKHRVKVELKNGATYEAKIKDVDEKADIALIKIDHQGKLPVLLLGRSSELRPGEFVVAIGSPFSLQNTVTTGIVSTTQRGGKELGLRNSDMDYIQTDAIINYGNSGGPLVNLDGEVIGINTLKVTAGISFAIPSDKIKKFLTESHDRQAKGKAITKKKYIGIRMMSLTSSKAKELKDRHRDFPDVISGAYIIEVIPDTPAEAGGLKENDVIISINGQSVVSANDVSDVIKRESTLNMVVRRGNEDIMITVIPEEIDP
# TCR-CD3 inh: human TCR-CD3 binding inhibition. TAMRA-labeled TCR probe fluorescence, biochemical. inhibition, % at 9.4 µM. 360,000 tested, 0.37% active; in the data active = inhibition above about 19%;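 also: recombinant mutant TCR 2C K166C tagged with TAMRA read by polarization; 0% = receptor in buffer alone and 100% = receptor with positive control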
# The depositor's hits bear a star; nt = not tested or not shown; + = active, no number; ! = not confirmed by another sample.
SMILES,SIAE inh,ABHD4 inh,ARNT TACC3 PPI,HTRA1 inhibitor,TCR-CD3 inh
O=C(CSc1ccc2nnc(-c3ccccn3)n2n1)Nc1ccc2c(c1)OCO2,14,7,51*,2,2
Cc1c(NC=C(C#N)C#N)c(=O)n(-c2ccccc2)n1C,8,2,-3,1,-3
CO[C@@H]1CN(C)C(=O)c2ccc(NC(=O)c3ccccn3)cc2OC[C@@H](C)N(C(=O)C2CCCC2)C[C@H]1C,nt,nt,12,nt,nt
COc1ccc(NC(=O)N(C)C[C@H]2Oc3cc(C#CCC(C)C)ccc3S(=O)(=O)N([C@@H](C)CO)C[C@@H]2C)cc1,nt,nt,9,nt,nt
O=C(N[C@H]1CC[C@H](CCNC(=O)C2CCOCC2)O[C@@H]1CO)c1ccncc1,nt,nt,8,nt,nt
CC(=O)N1C[C@H]2[C@@H](c3ccccc31)[C@@H](CO)N2C(=O)Nc1ccc(F)cc1,nt,nt,-5,nt,nt
CC(C)Cc1nc2sc3c(c2c(=O)n1N)CC(C(C)C)OC3 (stereo unspecified),-3,-10,0,2,2
COC(C(=O)N/N=C(\C)c1ccc(O)cc1)c1ccccc1 (stereo unspecified),-3,2,0,1,-14
Cc1ccccc1Nc1c(-c2ccccn2)nc2ccccn12,10,12,59*,8,2
CO[C@H]1CN(C)C(=O)c2ccc(NC(C)=O)cc2OC[C@H](C)N(CCc2ccccc2)C[C@H]1C,nt,nt,-2,nt,nt
C[C@H]1CN([C@@H](C)CO)C(=O)c2cc(-c3ccncc3)cnc2O[C@H]1CN(C)S(=O)(=O)c1ccc(F)cc1,nt,nt,0,nt,nt
C[C@@H](NC(=O)C[C@@H]1CC[C@@H]2[C@H](COC[C@H](O)CN2C)O1)c1ccccc1,nt,nt,8,nt,nt
O=C(O)c1ccc(S(=O)(=O)/N=C2\C=C(Nc3ccccc3F)C(=O)c3ccccc32)cc1,8,58*,nt,27,0
COc1cccc(N2C(=O)CC(Nc3ccc(N4CCOCC4)cc3)C2=O)c1 (stereo unspecified),nt,nt,7,51*,nt
COCc1cc(CN2CCCC2)c(O)c2ncccc12,4,10,60*,18,3
CO[C@@H]1CN(C)C(=O)c2cc(NC(=O)Nc3c(C)noc3C)ccc2OC[C@H](C)N(CCC(F)(F)F)C[C@H]1C,nt,nt,-3,nt,nt
COc1ccc(OCC(O)CN2CCN(Cc3ccc4c(c3)OCO4)CC2)cc1 (stereo unspecified),1,2,47*,0,1
Cc1ccc(S(=O)(=O)N2CCCOC2CNC(=O)C(=O)NCCCn2ccnc2)cc1 (stereo unspecified),5,9,78*,1,-2
FC(F)(F)c1cccc(-c2nn[nH]n2)c1,7,4,-11,-3,2
Cc1nc(-n2[nH]c3c(c2=O)CCCC3)[nH]c(=O)c1Cc1ccccc1,8,3,59*,6,-2
C/C=C/c1ccc(O)c(OC)c1,11,-6,-1,4,1
COc1cc(/C=N/NC(=O)c2cc[n+]([O-])cc2)ccc1O,-4,-8,77*,6,12
O=C(C[C@H]1C=C[C@H](NC(=O)CC2CC2)[C@@H](CO)O1)NCc1ccc(Cl)cc1,nt,nt,-9,nt,nt
C[C@H]1CCCCO[C@@H](CN(C)C(=O)Nc2ccccc2)[C@@H](C)CN([C@@H](C)CO)C(=O)c2cc(NC(=O)Nc3ccc4c(c3)OCO4)ccc2O1,nt,nt,10,nt,nt
Nc1nc(N)c2sc3nc4c(cc3c2n1)CCC4,1,1,76*,3,4
SMILES,SIAE inh,ABHD4 inh,ARNT TACC3 PPI,HTRA1 inhibitor,TCR-CD3 inh
Fc1ccc2nc(Nc3ccccc3)sc2c1,10,0,-6,-12,-5
Cc1ccc(Nc2nc(-c3c(C)nc4ccccn34)cs2)cc1,7,35*,3,20,-6
CC1(C(=O)OCC(=O)Nc2nnc(-c3ccccc3)o2)CC1(Cl)Cl (stereo unspecified),-5,4,49*,-1,1
O=C(O)c1cccnc1C(=O)O,0,4,50*,5,-12
Cc1ccc(/C=C2/SC(=S)N(CCCC(=O)Nc3ccc(O)cc3)C2=O)cc1,6,-14,1,-5,-4
Cc1cc(C(N)=O)c2ccccc2n1,12,-3,-20,-1,-1
C[C@@H]1CCCCO[C@H](CN(C)Cc2ccncc2)[C@H](C)CN([C@@H](C)CO)C(=O)c2cc(NC(=O)Nc3ccc4c(c3)OCO4)ccc2O1,nt,nt,3,nt,nt
CSc1ccc2c(c1)N(CCC1CCCCN1C)c1ccccc1S2 (stereo unspecified),-9,9,58*!,16,1
N#C[C@H]1[C@H](c2ccc(C#Cc3ccccc3F)cc2)[C@@H](CO)N1C(=O)C1CCCCC1,nt,nt,47*,nt,nt
O=C(N[C@H]1CC[C@@H](CCNS(=O)(=O)c2ccc(F)cc2)O[C@H]1CO)c1cnccn1,nt,nt,-4,nt,nt
Cc1noc(C)c1NC(=O)N(C)C[C@@H]1Oc2ccc(NS(=O)(=O)c3cn(C)cn3)cc2C(=O)N([C@H](C)CO)C[C@H]1C,nt,nt,-5,nt,nt
COCC#Cc1ccc2c(c1)O[C@H](CN(C)C(=O)C1CC1)[C@H](C)CN([C@@H](C)CO)S2(=O)=O,nt,nt,3,nt,nt
Cc1[nH]c2ccccc2c1/C=N/NC(=O)c1cccc(S(=O)(=O)Nc2cccc(C(F)(F)F)c2)c1,19*,-21,0,31,5
Cc1c(C(=O)N(C)CC(=O)Nc2cccc(F)c2)oc2c(Cl)cccc12,2,-5,nt,-19,-6
O=c1cnnc(N/N=C/c2cccs2)[nH]1,6,4,62*,3,4
COc1ccc2c(c1)CCc1c(C(=O)NC3CCCCC3)noc1-2,-4,5,46*,-7,-2
O=C(Nc1nnc(-c2ccc(Br)cc2)o1)c1ccco1,nt,nt,35,1,nt
Nc1ccc(S(=O)(=O)NNC(=O)C(=O)NNc2ccccn2)cc1,-5,15,74*,-6,-2
COc1ccc(NC(=O)N(C)C[C@@H]2OCCCC[C@H](C)Oc3ccc(NC(=O)CCCN(C)C)cc3C(=O)N([C@H](C)CO)C[C@@H]2C)cc1,nt,nt,-5,nt,nt
C[C@@H]1CN([C@@H](C)CO)C(=O)c2cc(NC(=O)Nc3cccc4ccccc34)ccc2O[C@@H]1CN(C)S(C)(=O)=O,nt,nt,-2,nt,nt
COC1=C(Nc2ccccc2)C(=O)c2ccccc2C1=O,13,15,46*,12,1
O=C(CSc1cccc2cccnc12)N/N=C/c1ccc(F)cc1,1,12,44,4,-7
Cc1cc(C(=O)NNC(=S)NC(=O)/C=C/c2ccccc2Cl)n[nH]1,-8,3,62*,21,11
Fc1ccc(C(CCNCc2ccccn2)c2ccc(Cl)cc2)cc1 (stereo unspecified),nt,nt,48*,21,nt
COc1ccc(CN2C(=O)c3cccnc3C2=O)cc1S(=O)(=O)NCc1ccccc1,-1,9,48*,-2,10
C[C@@H]1CN([C@H](C)CO)C(=O)c2cc(C3=CCCCC3)cnc2O[C@H]1CN(C)C(=O)Cc1cccnc1,nt,nt,+,nt,nt
COc1ccc([N+](=O)[O-])cc1N1C(=O)c2cccnc2C1=O,3,3,50*,10,1

# Compound activity deposited in PubChem BioAssay by several laboratories.
